Screening data from PubChem.
KCNQ1 pot: human KCNQ1 channel potentiation or activation; P51787; CHO-K1 KCNQ1, thallium flux FluxOR fluorescence; stronger effect = higher value; B-score at 10 µM; 310,000 tested, 0.35% active;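 active means fluorescence ratio B-score, a plate-corrected score, at least three library SD, with initial intensity B-score within 5 SD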
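assay system = KCNQ1-transfected CHO-K1 cells | medium = assay buffer with matched DMSO | probe or stimulus = depolarizing K+/Tl+ stimulus, K2SO4 and Tl2SO4 each 12.5 mM in 5x stock | dosing = single dose | incubation = dye 90 min, compound 20 min, room temperature | detection = kinetic FluxOR fluorescence, 10 s baseline plus 110 s post-stimulus | evaluation = ratio B score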
hERG protect: shields human hERG channel from block by proarrhythmic agents; AID 1511; Q12809; activation (rescue from dofetilide block), less the hit threshold, % at 10 µM; 310,000 tested, 0.51% active; CHO-hERG, FluxOR thallium flux, dofetilide IC70 present;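 active means activation above the mean of controls blocked by dofetilide plus 5 SD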;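 further: thallium influx through hERG after potassium depolarization seen as dye fluorescence rise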
KCNK9 inh: human KCNK9 channel inhibition; HEK293 KCNK9, FluxOR thallium flux fluorescence; stronger effect = lower value; B-score at 10 µM; 310,000 tested, 1.2% active; AID 488922;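 active means ratio B-score over 3 SD below the library mean, with starting fluorescence within 5 SD of its mean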;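 further: negative B-score means less thallium flux so channel inhibition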
KCNQ1 block: blocks the human KCNQ1 potassium channel | B-score at 10 µM | P51787 | CHO-K1 KCNQ1, FluxOR thallium flux fluorescence; stronger effect = higher value | AID 2642 | 310,000 tested, 1.3% active;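 active means compounds whose thallium flux B-score, printed positive for inhibition, exceeds three library SD while starting fluorescence stays within three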;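 further: channel opened by potassium depolarization with thallium stimulus after 20 min compound exposure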
Kir21 block: Kir2.1 (mouse) channel inhibition; HEK293-Kir2.1, FluxOR thallium flux fluorescence; stronger effect = lower value; B-score at 10 µM; P35561; 310,000 tested, 0.85% active;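 active means fluorescence ratio B-score at or below minus 3 SD of library scores, with starting-brightness B-score within 2 SD, cut at about -4.2 in these data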;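 further: channel flux triggered by added potassium and thallium sulfate stimulus; B-score of peak minus minimum fluorescence over baseline after thallium stimulus; more negative B-score means stronger Kir2.1 block with less thallium influx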
KCNK3 inh: human KCNK3 channel inhibition, primary screen. O14649. CHO-KCNK3 thallium flux, FluxOR fluorescence; stronger effect = lower value. B-score at 10 µM. 340,000 tested, 0.84% active. AID 602410;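 active means B-score under library mean minus 4 SD, starting fluorescence ratio at most library mean plus 5 SD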;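 further: more negative B-score means stronger inhibition of thallium flux through KCNK3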
Target sequence (O14649 whole entry, looked up): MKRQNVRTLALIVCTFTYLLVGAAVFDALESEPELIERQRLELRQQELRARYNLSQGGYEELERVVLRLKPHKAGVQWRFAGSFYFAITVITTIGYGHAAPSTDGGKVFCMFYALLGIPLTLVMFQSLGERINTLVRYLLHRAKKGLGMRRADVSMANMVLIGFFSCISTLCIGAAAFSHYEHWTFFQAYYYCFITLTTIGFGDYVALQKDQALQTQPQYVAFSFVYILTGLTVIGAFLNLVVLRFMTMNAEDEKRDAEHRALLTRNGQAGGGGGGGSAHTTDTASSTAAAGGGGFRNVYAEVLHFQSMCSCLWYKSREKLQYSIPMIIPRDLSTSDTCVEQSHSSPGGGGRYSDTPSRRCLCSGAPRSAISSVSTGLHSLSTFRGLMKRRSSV
Large screens that a line does not name were inactive. Sampled rows, rich in hits. Any-hit rate of the full collection: about 3.7%.

COC(=O)c1ccc(COc2ccccc2OC)o1	none
O=[N+]([O-])c1ccccc1S(=O)(=O)c1ccccc1[N+](=O)[O-]	none
O=C1CC(NNc2ccccc2)C(=O)N1c1ccc(N2CCCCC2)cc1 (configuration not stated)	none (no result: KCNQ1 pot, hERG protect, KCNK9 inh, KCNQ1 block, Kir21 block)
CCCCCCCCN1[C@@H](CC(C)=O)c2cc(C(F)(F)F)ccc2S1(=O)=O	KCNQ1 pot 56
CC(C)(C)NC(=O)c1cccc2c1OC(C)(C)C2	none
C=CCn1c(NCc2c[nH]c3ccccc23)nc2ccccc21	Kir21 block -5.59
COc1ccc(Nc2cc(C)c3c(O)cccc3n2)cc1	Kir21 block -13
CSc1ccccc1NC(=O)Cc1ccccc1	none
CCn1c(SCc2nc(-c3ccc(Cl)cc3)no2)nnc1-c1ccco1	Kir21 block -4.68
CN(C)C(=O)C(CCN1CCC(O)(c2ccc(Cl)cc2)CC1)(c1ccccc1)c1ccccc1	Kir21 block -4.9
N#CC(C#N)=C1C=CC=CN1/C(=C\c1ccccc1)C(=O)c1cccs1	Kir21 block -5
COc1ccccc1NS(=O)(=O)c1ccc2oc(N)nc2c1	Kir21 block -4.33
CCOC(=O)c1c(-c2ccccc2)oc2ccc(O)c(CN3CCN(C)CC3)c12	Kir21 block -9.3
CCN1CCN(CCCOc2ccccc2-c2ccccc2)CC1	none
CCCCCCCCCS(=O)(=O)N/N=C/c1cccc([N+](=O)[O-])c1	KCNQ1 block 8
CCCNC(=O)c1onc(CSc2cccc(OC)c2)c1C(=O)NCCC	none
Cc1ccc2nc(SC(C)C(=O)NCc3ccc4c(c3)OCO4)[nH]c2c1 (configuration not stated)	hERG protect 19.3
Oc1c(N=NC(=S)Nc2ccccc2F)c2ccccc2n1Cc1ccc(Cl)cc1	KCNQ1 pot 8, hERG protect 25
CC(=O)N/C(=C\c1ccccc1)C(=O)OCCCOC(=O)/C(=C/c1ccccc1)NC(C)=O	none
COC(=O)c1ccc(N2CCCCC2)c(NS(=O)(=O)c2ccc(C)cc2)c1	none
Cn1c(-c2ccc([N+](=O)[O-])cc2)nc2ccccc21	none
Cc1cc(=O)nc2c3ccccc3n(CC(=O)NCCC3=CCCCC3)n12	none
CCCCCCC(=O)Nc1ccc(C(=O)N/N=C/c2cccnc2)cc1	none
COc1ccc(C(=O)NCCS(=O)(=O)N2CCc3ccccc3C2)cc1OC	none
Cc1onc(-c2c(F)cccc2Cl)c1C(=O)Nc1nnc(-c2ccccc2)s1	none
Cc1ccc(N=Cc2c(O)n(-c3cc(Cl)ccc3N3CCOCC3)c(=O)c3ccccc23)cc1C	KCNQ1 block 10
CCCCc1c(C)[nH]c(C(=O)OCC)c1C	hERG protect 5.3
CCCNC(=O)COC(=O)c1cc(-c2ccc(OC)cc2)nc2ccccc12	none
CCOC(=O)c1cc([N+](=O)[O-])sc1NC(=O)c1ccc(S(=O)(=O)N2CC3(C)CC2CC(C)(C)C3)cc1 (configuration not stated)	KCNQ1 block 8
Cc1nnc(N/N=C/c2ccccc2C(F)(F)F)n1N	none
Cc1cccc(NCCC(=O)c2ccc([N+](=O)[O-])cc2)c1C	hERG protect 4.7
OCCC1CN(Cc2ccccc2OC2CCCC2)CCN1Cc1ccsc1 (configuration not stated)	Kir21 block -4.5
CCOc1ccc(CN(C)C(C)C(=O)NCc2ccccc2)cc1 (configuration not stated)	none
c1ccc(C2(CNc3ccccn3)CCCC2)cc1	Kir21 block -4.4
O=C(Nc1cccc(Cl)c1N1CCCC1)c1cccc(-c2cc3ccccc3oc2=O)c1	KCNK9 inh -7.1
COc1ccc(Cn2c(=O)[nH]c3cc(C(=O)N4CCN(Cc5ccccc5)CC4)ccc3c2=O)cc1	none
O=C(NCc1n[nH]c(=S)n1-c1cccc(C(F)(F)F)c1)c1ccc(S(=O)(=O)N2CCCCC2)cc1	none
O=c1ccc(N=Nc2ccccc2)ccc1O	KCNQ1 pot 79, hERG protect 49
Cc1[nH][nH]c(=O)c1C(c1ccc(-c2cccc(Cl)c2)o1)c1c(C)[nH][nH]c1=O	Kir21 block -6.6
COc1ccccc1C(=O)OCC(=O)NC(=O)NCc1ccccc1	none
O=C(N/N=C/c1c(O)ccc2ccccc12)c1ccc(Br)o1	KCNQ1 block 6
O=C(NCCN1CCOCC1)c1ccccc1OCc1ccccc1	none (no result: KCNQ1 pot, hERG protect, KCNK9 inh, KCNQ1 block, Kir21 block)
CC(C)(C)OC(=O)NCCCCCc1nnc(SCc2ccccc2)o1	none
COc1ccc(CNC(=O)CN(C)Cc2ccc(SC)cc2)cc1	Kir21 block -6.8
CN1CC=C2C(C#N)=C(N)C(C#N)(C#N)[C@H](c3ccoc3)[C@H]2C1	none
COc1cccc(C(=O)NC23CC4CC(CC(C4)C2)C3)c1	none
CC1=C(C)C(=O)C(CCCCC#CCCCC#CCO)=C(C)C1=O	KCNK3 inh -14
Cc1cc(C)nc(SCC(=O)Nc2nc(-c3ccccc3)c(-c3ccccc3)o2)n1	none
Cc1ccc(Cn2c(O)c(N=NC(=S)Nc3ccccc3F)c3ccccc32)cc1	hERG protect 18
Fc1cccc(Cl)c1CSc1nnc(CNc2ccccc2)o1	none
Cc1c(Cc2ccccc2)sc(/N=C/c2ccc3ccccc3c2)c1C(N)=O	none (no result: KCNQ1 pot, hERG protect, KCNK9 inh, KCNQ1 block, Kir21 block)
Fc1cc(F)c2nc(N3CCCCC3)sc2c1	hERG protect 5.1
Oc1c(N=NC(=S)Nc2ccccc2F)c2ccccc2n1Cc1ccccc1Cl	KCNQ1 pot 10, hERG protect 21
Cc1cc(Cl)c2oc(C(=O)N3CCN(c4ccncc4)CC3)c(C)c2c1	Kir21 block -5.1
CCOC(=O)c1sc(NC(=O)c2cc(-c3ccc(C)cc3)nc3ccccc23)c(C#N)c1C	KCNQ1 block 7
S=C(Nc1cccc(Cl)c1)NC1CC2CCCC(C1)N2C1CCCC1 (configuration not stated)	none
N/C(Cc1cccc2ccccc12)=N\OC(=O)COc1ccccc1	none
COC(=O)/C(=C/c1cn(C)c2ccccc12)[N+](=O)[O-]	Kir21 block -5.3 (no result: KCNK3 inh)
